Data reported in ChEMBL document CHEMBL3351523 (Bioorg Med Chem, 2014).

Assays:
[1] = Cytotoxicity against mock-infected african green monkey Vero 76 cells after 48 to 96 hrs by MTT assay; type: cell-based; settings: chlorocebus sabaeus, mock-infected Vero 76 cells
[2] = tested on: Vesicular stomatitis virus; assay: Antiviral activity against Vesicular stomatitis virus infected in african green monkey Vero 76 cells assessed as reduction in plaque number after 2 days by plaque reduction assay; type: functional, organism-based; settings: 48 h
[3] = tested on: Respiratory syncytial virus; assay: Antiviral activity against Respiratory syncytial virus infected in african green monkey Vero 76 cells assessed as reduction in plaque number after 5 days by plaque reduction assay; type: functional, organism-based; settings: human respiratory syncytial virus, 120 h
[4] = Cytotoxicity against mock-infected MDBK cells after 48 to 96 hrs by MTT assay; type: cell-based, Bos taurus; settings: cattle
Summary of the method: (§1)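 Mock-infected MDBK (6 × 10^5 cells/mL; MEM-E, 10% horse serum, 1 mM pyruvate) or BHK (1 × 10^6 cells/mL; MEM-E, 10% FBS) cells were incubated at 37 °C, 5% CO2 with serial dilutions from 100 µM, 1:5. Viability by MTT after 48–96 h. CC50 from linear regression against untreated controls.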

[5] = tested on: Human immunodeficiency virus 1; assay: Antiviral activity against HIV1 infected in human MT4 cells assessed as inhibition of virus-induced cytopathogenicity after 4 days by MTT assay; type: functional, organism-based; settings: Human immunodeficiency virus 1, MT4, 96 h
Summary of the method: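 MT-4 cells (1 × 10^4/well in RPMI) were infected acutely with HIV-1 IIIB, 100 CCID50 (m.o.i. 0.01), with serial dilutions from 100 µM, 1:5. After 4 days at 37 °C, protection from virus-induced cytopathogenicity was read by MTT. EC50 came from linear regression against untreated controls.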

[6] = Selectivity index, ratio of CC50 for african green monkey Vero 76 cells to EC50 for Respiratory syncytial virus; type: toxicity, cell-based; settings: read-out: Ratio CC50/EC50
Summary of the method: (§2)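 Mock-infected Vero-76 cells were tested in parallel on the same 24-well plates as the plaque assays (seeding 4 × 10^5 cells/mL, D-MEM with FBS), with serial compound dilutions at 37 °C, 5% CO2. Viability was read after 48–96 h by crystal violet staining. CC50 by linear regression; selectivity index = Vero-76 CC50/EC50 for CVB-5 or RSV.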

[7] = tested on: Bovine viral diarrhea virus 1; assay: Antiviral activity against Bovine viral diarrhea virus infected in MDBK cells assessed as inhibition of virus-induced cytopathogenicity after 3 to 4 days by MTT assay; type: functional, organism-based; settings: Bovine viral diarrhea virus isolates and strains
[8] = Selectivity index, ratio of CC50 for african green monkey Vero 76 cells to EC50 for Coxsackievirus B5; type: toxicity, cell-based; settings: read-out: Ratio CC50/EC50; summary of the method: as §2
[9] = Cytotoxicity against mock-infected BHK21 cells after 48 to 96 hrs by MTT assay; type: functional; settings: Mesocricetus auratus, BHK-21; summary of the method: as §1
[10] = Cytotoxicity against mock-infected human MT4 cells after 96 hrs by MTT assay; type: cell-based
Summary of the method: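 Exponentially growing MT-4 cells were seeded at 1 × 10^5 cells/mL in RPMI-1640 with 10% FBS and held at 37 °C, 5% CO2 with serial compound dilutions. Viability was read by MTT after 96 h. CC50 from linear regression against untreated controls.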

Poliovirus 1 = assay: Antiviral activity against Poliovirus type 1 Sabin strain infected in african green monkey Vero 76 cells assessed as reduction in plaque number after 2 days by plaque reduction assay; type: functional, organism-based; settings: Enterovirus C, 48 h
Coxsackievirus B5 = assay: Antiviral activity against Coxsackievirus B5 infected in african green monkey Vero 76 cells assessed as reduction in plaque number after 3 days by plaque reduction assay; type: functional, organism-based; settings: Enterovirus B, 72 h
Yellow fever virus = assay: Antiviral activity against Yellow fever virus infected in BHK21 cells assessed as inhibition of virus-induced cytopathogenicity after 3 to 4 days by MTT assay; type: functional, organism-based; settings: BHK-21
Vaccinia virus = assay: Antiviral activity against Vaccinia Virus infected in african green monkey Vero 76 cells assessed as reduction in plaque number after 3 days by plaque reduction assay; type: functional, organism-based; settings: Orthopoxvirus vaccinia, 72 h
Reovirus sp. = assay: Antiviral activity against Reovirus type-1 infected in BHK21 cells assessed as inhibition of virus-induced cytopathogenicity after 3 to 4 days by MTT assay; type: functional, organism-based; settings: BHK-21
Human alphaherpesvirus 1 = assay: Antiviral activity against HSV1 infected in african green monkey Vero 76 cells assessed as reduction in plaque number after 3 days by plaque reduction assay; type: functional, organism-based; settings: Human alphaherpesvirus 1, Vero, 72 h

## Cc1ccc2nc(-c3ccc(F)cc3)n([C@H]3CCCN4CCCC[C@H]34)c2c1
[1]
  CC50: > 100 µM
[2]
  EC50: > 100 µM
[3]
  EC50: 63 µM
[4]
  CC50: > 100 µM
[5]
  EC50: > 100 µM
[6]
  selectivity ratio: > 1.59
[7]
  EC50: > 100 µM
[8]
  selectivity ratio: > 1.25
[9]
  CC50: > 100 µM
[10]
  CC50 at 96 h: > 100 µM
Poliovirus 1
  EC50: > 100 µM
Coxsackievirus B5
  EC50: 80 µM
Yellow fever virus
  EC50: > 100 µM
Vaccinia virus
  EC50: > 100 µM
Reovirus sp.
  EC50: > 100 µM
Human alphaherpesvirus 1
  EC50: > 100 µM

## c1ccc(-n2c(C[C@H]3CCCN4CCCC[C@H]34)nc3ccccc32)cc1
[1]
  CC50: > 100 µM
[2]
  EC50: > 100 µM
[3]
  EC50: 7 µM
[4]
  CC50: 90 µM
[5]
  EC50: > 100 µM
[6]
  selectivity ratio: > 14.3
[7]
  EC50: 44 µM
[8]
  selectivity ratio: > 5.88
[9]
  CC50: 29 µM
[10]
  CC50 at 96 h: 42 µM
Poliovirus 1
  EC50: 73 µM
Coxsackievirus B5
  EC50: 17 µM
Yellow fever virus
  EC50: > 100 µM
Vaccinia virus
  EC50: > 100 µM
Reovirus sp.
  EC50: > 100 µM
Human alphaherpesvirus 1
  EC50: > 100 µM

## c1ccc(Cn2c(-c3ccccc3)nc3ccccc32)cc1
[1]
  CC50: 87 µM
[2]
  EC50: > 100 µM
[3]
  EC50: 25 µM
[4]
  CC50: 54 µM
[5]
  EC50: > 100 µM
[6]
  selectivity ratio: 3.48
[7]
  EC50: > 100 µM
[9]
  CC50: 36 µM
[10]
  CC50 at 96 h: 47 µM
Poliovirus 1
  EC50: > 100 µM
Coxsackievirus B5
  EC50: > 100 µM
Yellow fever virus
  EC50: > 100 µM
Vaccinia virus
  EC50: > 100 µM
Reovirus sp.
  EC50: > 100 µM
Human alphaherpesvirus 1
  EC50: > 100 µM

## NC(=O)c1ncn([C@@H]2O[C@H](CO)[C@@H](O)[C@H]2O)n1 [RIBAVIRIN]
[1]
  CC50: > 100 µM
[2]
  EC50: > 100 µM
[4]
  CC50: > 100 µM
[6]
  selectivity ratio: > 14.3
[7]
  EC50: 8 µM
[9]
  CC50: > 100 µM
Poliovirus 1
  EC50: > 100 µM
Coxsackievirus B5
  EC50: > 100 µM
Yellow fever virus
  EC50: > 100 µM
Vaccinia virus
  EC50: > 100 µM
Reovirus sp.
  EC50: > 100 µM
Human alphaherpesvirus 1
  EC50: > 100 µM

## Clc1cc2nc(Cc3ccc(Br)cc3)n(C[C@@H]3CCCN4CCCC[C@H]34)c2cc1Cl
[1]
  CC50: > 100 µM
[2]
  EC50: > 100 µM
[3]
  EC50: 9 µM
[4]
  CC50: 58 µM
[5]
  EC50: > 100 µM
[6]
  selectivity ratio: > 11.1
[7]
  EC50: > 100 µM
[8]
  selectivity ratio: > 2
[9]
  CC50: 70 µM
[10]
  CC50 at 96 h: 12 µM
Poliovirus 1
  EC50: > 100 µM
Coxsackievirus B5
  EC50: 50 µM
Yellow fever virus
  EC50: > 100 µM
Vaccinia virus
  EC50: > 100 µM
Reovirus sp.
  EC50: > 100 µM
Human alphaherpesvirus 1
  EC50: > 100 µM

## Nc1ccc(Cc2nc3cc(Cl)c(Cl)cc3[nH]2)cc1
[1]
  CC50: 80 µM
[2]
  EC50: > 100 µM
[3]
  EC50: 20 µM
[4]
  CC50: 62 µM
[5]
  EC50: > 100 µM
[6]
  selectivity ratio: 4
[7]
  EC50: 22 µM
[8]
  selectivity ratio: 6.67
[9]
  CC50: 43 µM
[10]
  CC50 at 96 h: 71 µM
Poliovirus 1
  EC50: 80 µM
Coxsackievirus B5
  EC50: 12 µM
Yellow fever virus
  EC50: > 100 µM
Vaccinia virus
  EC50: > 100 µM
Reovirus sp.
  EC50: > 100 µM
Human alphaherpesvirus 1
  EC50: > 100 µM

## COc1c(C)c2c(c(O)c1C/C=C(\C)CCC(=O)O)C(=O)OC2 [MYCOPHENOLIC ACID]
[1]
  CC50: 20 µM
[6]
  selectivity ratio: 33.3
[7]
  EC50: > 100 µM
[9]
  CC50: > 100 µM
Poliovirus 1
  EC50: > 100 µM
Coxsackievirus B5
  EC50: > 100 µM
Yellow fever virus
  EC50: > 100 µM
Vaccinia virus
  EC50: 2 µM
Reovirus sp.
  EC50: > 100 µM
Human alphaherpesvirus 1
  EC50: > 100 µM

## Clc1ccc(Cc2nc3cc(Cl)c(Cl)cc3n2C[C@@H]2CCCN3CCCC[C@H]23)cc1Cl
[1]
  CC50: > 100 µM
[2]
  EC50: > 100 µM
[3]
  EC50: 12 µM
[4]
  CC50: 46 µM
[5]
  EC50: > 100 µM
[6]
  selectivity ratio: > 8.33
[7]
  EC50: > 100 µM
[8]
  selectivity ratio: > 11.1
[9]
  CC50: 52 µM
[10]
  CC50 at 96 h: 9 µM
Poliovirus 1
  EC50: > 100 µM
Coxsackievirus B5
  EC50: 9 µM
Yellow fever virus
  EC50: > 100 µM
Vaccinia virus
  EC50: > 100 µM
Reovirus sp.
  EC50: > 100 µM
Human alphaherpesvirus 1
  EC50: > 100 µM

## CCC/C=C(\CC)c1nc2ccccc2[nH]1
[1]
  CC50: ≥ 100 µM
[2]
  EC50: > 100 µM
[3]
  EC50: 22 µM
[4]
  CC50: > 100 µM
[5]
  EC50: > 100 µM
[6]
  selectivity ratio: > 4.54
[7]
  EC50: > 100 µM
[8]
  selectivity ratio: > 1.11
[9]
  CC50: 67 µM
[10]
  CC50 at 96 h: 61 µM
Poliovirus 1
  EC50: > 100 µM
Coxsackievirus B5
  EC50: 90 µM
Yellow fever virus
  EC50: > 100 µM
Vaccinia virus
  EC50: > 100 µM
Reovirus sp.
  EC50: > 100 µM
Human alphaherpesvirus 1
  EC50: > 100 µM

## COc1ccc(Cc2nc3cc(Cl)c(Cl)cc3[nH]2)cc1
[1]
  CC50: > 100 µM
[2]
  EC50: > 100 µM
[3]
  EC50: 5 µM
[4]
  CC50: 17 µM
[5]
  EC50: > 100 µM
[6]
  selectivity ratio: ≥ 20
[7]
  EC50: > 100 µM
[9]
  CC50: 19 µM
[10]
  CC50 at 96 h: 29 µM
Poliovirus 1
  EC50: > 100 µM
Coxsackievirus B5
  EC50: > 100 µM
Yellow fever virus
  EC50: > 100 µM
Vaccinia virus
  EC50: > 100 µM
Reovirus sp.
  EC50: > 100 µM
Human alphaherpesvirus 1
  EC50: > 100 µM

## c1ccc2c(c1)Cn1c(nc3ccccc31)-c1ccccc1-2
[1]
  CC50: 80 µM
[2]
  EC50: > 100 µM
[3]
  EC50: 9 µM
[4]
  CC50: 23 µM
[5]
  EC50: > 100 µM
[6]
  selectivity ratio: 8.89
[7]
  EC50: > 100 µM
[9]
  CC50: 20 µM
[10]
  CC50 at 96 h: 44 µM
Poliovirus 1
  EC50: > 100 µM
Coxsackievirus B5
  EC50: > 100 µM
Yellow fever virus
  EC50: > 100 µM
Vaccinia virus
  EC50: > 100 µM
Reovirus sp.
  EC50: > 100 µM
Human alphaherpesvirus 1
  EC50: > 100 µM

## O=c1cnn([C@@H]2O[C@H](CO)[C@@H](O)[C@H]2O)c(=O)[nH]1 [6-AZAURIDINE]
[1]
  CC50: 20 µM
[2]
  EC50: > 100 µM
[4]
  CC50: > 100 µM
[6]
  selectivity ratio: 16.7
[7]
  EC50: > 100 µM
[9]
  CC50: > 100 µM
Poliovirus 1
  EC50: > 100 µM
Coxsackievirus B5
  EC50: > 100 µM
Yellow fever virus
  EC50: > 100 µM
Reovirus sp.
  EC50: > 100 µM
Human alphaherpesvirus 1
  EC50: > 100 µM
